Measured values of several laboratories.
Target: Serine/threonine-protein kinase PknB (pknB, Mycobacterium tuberculosis, UniProt P9WI81)

| SMILES | test | setting | quantity | result |
| --- | --- | --- | --- | --- |
| COc1cc(Nc2ncc(F)c(Nc3ccc4c(n3)NC(=O)C(C)(C)O4)n2)cc(OC)c1OC | binding, competition with immobilised ligand | 10 µM | inhibition | 46% |
| C[C@H](c1ccnc(Nc2nc3ccc(-c4cc(N(C)C)ncn4)cc3[nH]2)c1)N1CCN(C(=O)CC(F)(F)F)CC1 | cell-free assay, competition with immobilised ligand | 0.1 µM | remaining binding | 91% |
| Cc1ccc(C(=O)Nc2ccc(CN3CCN(C)CC3)c(C(F)(F)F)c2)cc1C#Cc1cnc2cccnn12 | cell-free assay | 23.5 nM | remaining signal | 98% |
| Nc1ncnc2occ(-c3ccc(NC(=O)Nc4cc(C(F)(F)F)ccc4F)cc3)c12 | cell-free assay | 20 µM | remaining signal | 66% |
| CC1CCCN1c1nccc(-c2cnn3ncccc23)n1 (centres unmarked) | binding | 1 µM | remaining binding | 100% |
| C[C@@H]1CN(c2cc(-c3n[nH]c4ccc(OC5(C)CC5)cc34)ncn2)C[C@H](C)O1 | cell-free assay, competition with immobilised ligand | 0.1 µM | remaining binding | 95% |
| CN(C)c1nccc(-c2cnn3ncccc23)n1 | binding | 1 µM | remaining binding | 76% |
| Nc1ncc(-c2nc(N3CCOCC3)nc(N3CCOCC3)n2)c(C(F)F)n1 | cell-free assay | 10 µM | remaining signal | 66% |
